Test results reported in the RNAGym collection of RNA variant scans (doi:10.1126/science.aae0568).
Fewer inactive variants are shown than the library holds.

B1: tRNA (parent)
chain: GUUCCGUUGGCGUAAUGGUAACGCGUCUCCCUCCUAAGGAGAAGACUGCGGGUUCGAGUCCCGUACGGAACG

Variants of: B1
Experiment: yeast fitness relative to wild type (ratio to wild type); higher = fitter; tRNA-Arg(CCU), competitive growth, 37 C, YPD
Procedure, shortened: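 For this measurement, the tRNA-Arg(CCU) gene was varied by chemical synthesis at a 3% per-site mutation rate across 69 sites, and each variant was placed at the native genomic locus in Saccharomyces cerevisiae. The pooled strains went through a 24-hour competition in YPD at 37°C in six parallel replicates, with amplicons from start and end populations read by 100-nucleotide paired-end sequencing. Darwinian fitness relative to wild type followed from the change in each genotype's frequency. Genotypes needed ≥ 100 starting reads, and estimates < 0.5 were set to 0.5.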

Compared with GUUCCGUUGGUGUACUGGUAACGCGUCUCCCUCCUAAGGAGAACAAUGCGGGUUCGAGUCCCGUACGGAACG [C11U A15C G44C C46A], GUUCCGUUGGUGUAGUGGUAACGCGUCUCCCUCCUAAGGAGAAGACUGCGGGUUCGAGUCCCGUACGGAACG [C11U A15G] is higher in yeast fitness: no more than 0.5 for the first, 1.01 for the second.

GUUCCGUUGGUGUAGUGGUAACACGUCUCCCUCCUAAGGAGAAGACUGCGGGUUCGAGUAUCCUAUGGAACG [C11U A15G G23A C60A C61U G63C C66U] and GUUCCGUUGGUGUGAUGGUAACGCGUCUCCCUCCUACGGAGAAGACUGUGGGUUCGAGUCCCGUACGGAACG [C11U A14G A37C C49U] cannot be ordered by yeast fitness: no more than 0.5 for the first, no more than 0.5 for the second.

GUUCCGUUGGUGUAUUGGUAACGCGUCUCCCUCCUAAGGAAAAGACUGCGGGUUCGAGUCCCGUACGGAACG [C11U A15U G41A] and GUUCCGUUGGUGUACUGGUAACGCGUGUCCCUCCUAAGGAGAAGACUGCGGGUUCGAGUCCCGUACGGAGCG [C11U A15C C27G A70G] cannot be ordered by yeast fitness: no more than 0.5 for the first, no more than 0.5 for the second.

GUUCCGUUGGUGUACUGGUAGCGCGUCUUCCUCCUAGGGAGAAGACUGCGGGUUCGAGUCCCGUACGGAACG [C11U A15C A21G C29U A37G] and GUUCCGUUGGUGUCAUGGUAACGCGUCUCCCUCCUAAGGAGAAGACUGCGGGUUCGAGUCCCCUACGGAACG [C11U A14C G63C] cannot be ordered by yeast fitness: no more than 0.5 for the first, no more than 0.5 for the second.

First: GUUCCGUUGGUGUACUGGUAACGCGUAUCCCUCCUAAGCAGAAGACUGCGGGUUCGAGUCCCGUCCGGAACG [C11U A15C C27A G39C A65C]
Second: GUUCCGUUGGUGUACUGGUAACGCGUCUUCCUCCUAGGGAGAAGACUGCGGGUUCGAGUCCCGUACGGUACG [C11U A15C C29U A37G A69U]
The yeast fitness of the first is higher: 0.531 for the first, no more than 0.5 for the second.

First: GUUCCGUUGGUGUAAUGGUCACGCGUCUGCCUCCUAAGGAGAAGACUGCGGGUUCCAAUCCCGUACGGAACG [C11U A20C C29G G56C G58A]
Second: GUUCCGUUGGUGUGAUGGUAACGGGUUUCCCUCCUAAGGAACAGACUGCGGGUUCGAGUCCCGUACGGAACG [C11U A14G C24G C27U G41A A42C]
The yeast fitness of the first is higher: 0.693 for the first, no more than 0.5 for the second.

Going from GUUCCGUUGGUGUUAUGGUAACGGGUCUCCCUCCUAAGGAGGAGACUGCGGGUUCGAGUCCCGUACGGAACG [C11U A14U C24G A42G] to GUUCCGUUGGUGUUAUGGUAACGCGUCUCCCUCCUAAGGGGCGGACUGCGGGUUCGAGUCCCGUACGGAACG [C11U A14U A40G A42C A43G], the yeast fitness falls from 0.54 to no more than 0.5.

GUUCCGUUGGUGUAGUGGUAACGCGUCUCCCACCUAAGGAGAAGACUGCGGGUUCGAGUCCCGUACGGAACG [C11U A15G U32A] and GUUCCGUUGGUGUGAUGGUAACGCGUAUCCCUCCUAAGGAGAAGACUACGGGAUCGAGUCGCGUACGGAACG [C11U A14G C27A G48A U53A C61G] cannot be ordered by yeast fitness: no more than 0.5 for the first, no more than 0.5 for the second.

GUUCCGUUGGUGUACUGGUAACGCGUAUCCCUCCUAAGGAGAAGACUGCGGGUUCGAGUCCCGUACGAAACG [C11U A15C C27A G68A] and GUUCCGUUGGUGUAGUGGUAGCGCGUCUCCCUCUUAAGGAGAAAACUGCGGGUUCGAGUCACGUACGGACCG [C11U A15G A21G C34U G44A C61A A70C] cannot be ordered by yeast fitness: no more than 0.5 for the first, no more than 0.5 for the second.

Going from GUUCCGUUGGUGUGAUGGAAACGCGUCUCCCUCCUAAGGAGAAGACUGCGGGUUCGAGUCCCGUACGGAACG [C11U A14G U19A] to GUUCCGUUGGUGUCAUGGUAACACGCCUCCCUCCUAAGGAGAAGACUGCGGGUUUGAGUCCCGUACGGAACG [C11U A14C G23A U26C C55U], the yeast fitness falls from 0.658 to no more than 0.5.

Going from GUUCCGUUGGUGUGAUGGUAACGCGUGUCCUUCCUAAGGAGAAGACUGCGGGUUCGAGUCCCGUACGGAACG [C11U A14G C27G C31U] to GUUCCGUUGGUGUUACGGUAACGCCUUUCCCUCCUAAGGAGAAGACUGCGGGUUCGAGUCGCGUACGGAACG [C11U A14U U16C G25C C27U C61G], the yeast fitness falls from 0.618 to no more than 0.5.

Compared with GUUCCGUUGGUGUAGUGGUAACGCGUGUCCCUCCUAAGGAGAAGAUUGCGGGUUCGAGUCCCGUACGGAACG [C11U A15G C27G C46U], GUUCCGUUGGUGUACUGGUAACGCGUAUCCCUCCUAAGCAGAAGACUACGGGUUCGAGUCCCGUACGGAACG [C11U A15C C27A G39C G48A] is lower in yeast fitness: 0.548 for the first, 0.546 for the second.

First: GUUCCGUUGGUGUAAUGGUCACGCGUCUCCCUCCUAAGGAGAAGACUGCGGGUUCGAGUCCCGUACGGCACG [C11U A20C A69C]
Second: GUUCCGUUGGUGUGAUGGUAACGCGUCUCCCUCCUAAGGAGAAGACUGCGGGUUCGAAUCCCGUACGGCACG [C11U A14G G58A A69C]
The yeast fitness of the first is higher: 0.627 for the first, no more than 0.5 for the second.

First: GUUCCGUUGGUGUAUUGGUAACGCGUCUCCCUCCGAAGGAGAACACUGCGGGUUCGAGUCCCGUACGGGACG [C11U A15U U35G G44C A69G]
Second: GUUCCGUUGGUGUUAUGGUAACGGGUCUCCCUCCUAAGGAGAAAACUGUGGGUUCGAGUCCCGUACGGAACG [C11U A14U C24G G44A C49U]
The yeast fitness of the first is higher: 0.774 for the first, no more than 0.5 for the second.

First: GUUCCGUUGGUGUACUGGUAACGCGUCUUCCUCCUAGGGAGAAGACUGCGGGUUCGAGUCCCGUACGGAACG [C11U A15C C29U A37G]
Second: GUUCCGUUGGUGUCAUGGUAACGCGUCUCCCUCCUAAGGAGAAGACUGCGGGUUCGAGUCCCGUACGAAACG [C11U A14C G68A]
The yeast fitness of the first is lower: 0.535 for the first, 0.624 for the second.

Going from GUUCCGUUGGUGUAGUGGUAACGCGGCUCCCUACUAAGGAGAAGACUGCGGGUUGGAGUCCCGUACGGAACG [C11U A15G U26G C33A C55G] to GUUCCGUUGGUGUAGUGGUAACGCGUCUCCCUCCUAAGGAGAAGAAUGCGGGUUCGAGUCCCGUACGGAACG [C11U A15G C46A], the yeast fitness rises from no more than 0.5 to 0.915.

Going from GUUCCGUUGGUGUGAUGGUGACGGGUCUCCCUCCUAAGGAGAAGACUGCGGGUUCGAGUCCCGUACGGAACG [C11U A14G A20G C24G] to GUUCCGUUGGUGUAGUGGUAACGCGUCUCCCUCCUAAGGAGAAGACUGCGGGUUCGAGUCCCGUACGGUACG [C11U A15G A69U], the yeast fitness rises from no more than 0.5 to 0.765.

Going from GUUCCGUUGGUGUGAUGGUAACGGGUUUCCCUCCUAAGGAACAGACUGCGGGUUCGAGUCCCGUAUGGAACG [C11U A14G C24G C27U G41A A42C C66U] to GUUCCGUUGGUGUAGUGAUAACGCGUCUCCAUCCUGAGGAGAAGACUGCGGGUUCGAGUCGCGUACGGAACG [C11U A15G G18A C31A A36G C61G], the yeast fitness rises from no more than 0.5 to 0.513.

GUUCCGUUGGUGUGAUGGUACCGCGUCUUCCUCCUAGGGAGAAGACUGCGGGUUUGAGUCCCGUACGGAACG [C11U A14G A21C C29U A37G C55U] gave a yeast fitness of no more than 0.5.
